Results reported in ChEMBL document CHEMBL4364290, “Light-controlled inhibition of BRAFV600E kinase” (Eur J Med Chem, 2019).
Activity calls are given as the source filed them. The calls are words filed in the database; no cut-off is given here.

Experiments:
[1] = Half life of the compound in DMSO-d6 at 2 mg/ml measured at room temperature under 365 nm light irradiation using trans-isomer form of compound by 1H-19F NMR spectroscopic analysis
In short: (§1)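 Cis isomer generated by 365 nm irradiation to PSS; half-life of thermal cis-to-trans relaxation followed at room temperature in DMSO, in BRAF assay buffer, or in 1:1 BRAF assay buffer/acetonitrile where solubility required.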

[2] = target: T1, Serine/threonine-protein kinase B-raf (Homo sapiens, UniProt P15056, V600E); test: Inhibition of human recombinant N-terminal GST/His6-tagged BRAF V600E mutant (Q417 to H766 residues) expressed in Sf9 insect cells using MEK1 as substrate measured after 1 hr using light irradiated compound at 365 nm for 45 mins by Western blot analysis
T1 sequence (P15056 2-766 V600E limits assumed): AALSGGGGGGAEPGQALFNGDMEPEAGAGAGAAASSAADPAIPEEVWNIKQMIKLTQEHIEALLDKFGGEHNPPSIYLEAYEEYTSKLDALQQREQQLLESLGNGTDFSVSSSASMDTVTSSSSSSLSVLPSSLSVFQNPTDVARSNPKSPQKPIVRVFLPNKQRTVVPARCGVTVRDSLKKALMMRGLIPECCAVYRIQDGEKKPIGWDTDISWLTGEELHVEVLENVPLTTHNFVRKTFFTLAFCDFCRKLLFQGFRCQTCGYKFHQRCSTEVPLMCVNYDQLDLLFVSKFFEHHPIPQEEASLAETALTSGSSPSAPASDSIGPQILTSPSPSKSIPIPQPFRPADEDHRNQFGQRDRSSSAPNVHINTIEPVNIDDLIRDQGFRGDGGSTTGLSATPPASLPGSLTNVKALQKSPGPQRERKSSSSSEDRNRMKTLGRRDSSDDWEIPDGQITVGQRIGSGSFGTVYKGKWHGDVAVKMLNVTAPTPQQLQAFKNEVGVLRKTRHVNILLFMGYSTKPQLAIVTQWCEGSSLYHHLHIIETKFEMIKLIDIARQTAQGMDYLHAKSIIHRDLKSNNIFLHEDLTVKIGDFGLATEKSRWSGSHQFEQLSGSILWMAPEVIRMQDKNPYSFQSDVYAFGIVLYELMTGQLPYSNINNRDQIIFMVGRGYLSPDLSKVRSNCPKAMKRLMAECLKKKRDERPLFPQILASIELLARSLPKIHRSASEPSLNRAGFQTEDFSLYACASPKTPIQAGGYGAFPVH

[3] = Drug re-isomerization in DMSO-d6 assessed as cis isomer level at PSS at 2 mg/ml measured after 20 hrs under dark condition at room temperature using irradiated compound by 1H-NMR spectroscopic analysis
[4] = Half life of the compound in pH 7.5 tris HCl buffer/acetonitrile at 2 mg/ml measured at room temperature under 365 nm light irradiation using trans-isomer form of compound by 1H-19F NMR spectroscopic analysis; in short: as §1
[5] = Drug isomerization in DMSO-d6 irradiated at 365 nm assessed as cis isomer level at PSS at 2 mg/ml measured after 60 mins under room temperature by 1H and 19F-NMR spectroscopic analysis
[6] = Absorption property of the compound in DMSO assessed as maximum absorption wavelength; type: physicochemical
In short: (§2)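 λmax of the trans isomer recorded in DMSO and in BRAF assay buffer.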

[7] = Drug isomerization in DMSO-d6 assessed as cis isomer level at PSS at 2 mg/ml irradiated at 365 nm light measured immediately by 1H-NMR spectroscopic analysis
[8] = Stability of the compound in DMSO-D6 at 2 mg/ml by 1H-19F NMR analysis; type: physicochemical; conditions: read-out: Stability
[9] = Absorption property of the compound in pH 7.5 tris HCl buffer assessed as maximum absorption wavelength; type: physicochemical; in short: as §2
[10] = target: T1, Serine/threonine-protein kinase B-raf; test: Inhibition of human recombinant N-terminal GST/His6-tagged BRAF V600E mutant (Q417 to H766 residues) expressed in Sf9 insect cells using MEK1 as substrate measured after 1 hr using preheated compound at 60 degC for 30 mins by Western blot analysis
[11] = Drug isomerization in DMSO-d6 irradiated at 365 nm assessed as cis isomer level at PSS at 2 mg/ml measured after 30 mins under room temperature by 1H and 19F-NMR spectroscopic analysis
[12] = Drug isomerization in DMSO-d6 irradiated at 365 nm assessed as cis isomer level at PSS at 2 mg/ml measured after 90 mins under room temperature by 1H and 19F-NMR spectroscopic analysis
[13] = Drug isomerization in DMSO-d6 irradiated at 365 nm assessed as cis isomer level at PSS at 2 mg/ml measured after 75 mins under room temperature by 1H and 19F-NMR spectroscopic analysis
[14] = Drug isomerization in DMSO-d6 irradiated at 365 nm assessed as cis isomer level at PSS at 2 mg/ml measured after 135 mins under room temperature by 1H and 19F-NMR spectroscopic analysis
[15] = Drug isomerization in DMSO-d6 irradiated at 365 nm assessed as cis isomer level at PSS at 2 mg/ml measured after 70 mins under room temperature by 1H and 19F-NMR spectroscopic analysis
[16] = Drug isomerization in DMSO-d6 irradiated at 365 nm assessed as cis isomer level at PSS at 2 mg/ml measured after 100 mins under room temperature by 1H and 19F-NMR spectroscopic analysis
[17] = target: T1, Serine/threonine-protein kinase B-raf; test: Inhibition of human recombinant BRAF V600E mutant using MEK1 as substrate measured after 1 hr by Western blot analysis
[18] = system: Serine/threonine-protein kinase B-raf (Homo sapiens), P15056 [V600E]; test: Inhibition of BRAF V600E mutant in human SK-MEL-28 cells using peptide substrate by STK-Pamchip array-based method; type: cell-based
Serine/threonine-protein kinase B-raf (Homo sapiens), P15056 [V600E], sequence (P15056 whole entry V600E, the tested form may be a part): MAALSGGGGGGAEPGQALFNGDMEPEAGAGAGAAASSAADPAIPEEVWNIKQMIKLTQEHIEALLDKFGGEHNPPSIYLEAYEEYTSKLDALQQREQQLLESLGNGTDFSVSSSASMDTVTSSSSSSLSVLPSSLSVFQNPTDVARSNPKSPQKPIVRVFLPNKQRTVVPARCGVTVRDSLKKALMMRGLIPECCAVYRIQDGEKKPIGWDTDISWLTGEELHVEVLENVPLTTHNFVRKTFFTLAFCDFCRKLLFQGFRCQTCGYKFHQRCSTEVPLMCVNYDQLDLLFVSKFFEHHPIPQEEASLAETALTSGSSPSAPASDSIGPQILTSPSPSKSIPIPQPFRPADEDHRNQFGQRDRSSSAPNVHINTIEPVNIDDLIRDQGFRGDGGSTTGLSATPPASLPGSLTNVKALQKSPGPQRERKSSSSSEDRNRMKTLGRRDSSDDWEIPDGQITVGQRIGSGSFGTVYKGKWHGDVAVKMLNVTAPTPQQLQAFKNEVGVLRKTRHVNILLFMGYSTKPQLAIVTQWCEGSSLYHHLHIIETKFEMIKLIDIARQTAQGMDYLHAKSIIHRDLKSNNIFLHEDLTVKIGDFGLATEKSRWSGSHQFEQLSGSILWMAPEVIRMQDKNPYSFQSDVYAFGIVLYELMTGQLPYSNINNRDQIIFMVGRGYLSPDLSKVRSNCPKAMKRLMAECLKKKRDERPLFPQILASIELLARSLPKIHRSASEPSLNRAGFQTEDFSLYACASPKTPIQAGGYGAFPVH
In short: (§3)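 SK-Mel-28 cell lysates treated with DMSO control or inhibitor, either dark (thermally adapted) or irradiated with 365 nm light; kinase activity profiled on PamGene STK peptide chips.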

[19] = system: A-375; test: Cytotoxicity against human A375 cells harboring BRAF V600E mutant assessed as reduction in cell viability at 10 uM incubated for 24 hrs by MTS assay; type: functional, cell-based
In short: (§4)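 A375 melanoma cells (BRAF V600E) exposed 24 h to 10 µM compound, thermally adapted or 365 nm-irradiated, versus DMSO control; viability by MTS assay.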

[20] = system: Serine/threonine-protein kinase B-raf (Homo sapiens), P15056 [V600E]; test: Inhibition of BRAF V600E mutant in human SK-MEL-28 using peptide as substrate using irradiated compound at 365 nm light for 45 mins by STK-Pamchip array-based method; type: cell-based; in short: as §3
[21] = Drug isomerization in bovine plasma at 10 uM measured after 20 hrs at 37 degC by LCMS analysis; type: ADME, cell-free, Bos taurus; conditions: cattle
[22] = Half life of the compound in pH 7.5 tris HCl buffer at 2 mg/ml measured at room temperature under 365 nm light irradiation using trans-isomer form of compound by 1H-19F NMR spectroscopic analysis; in short: as §1
[23] = Thermal re-isomerization in bovine plasma assessed as trans-isomer formation at 10 uM measured after 1 hr at 37 degC using pre-irradiated compound at 365 nm light for 1 hr by LCMS analysis; type: ADME, cell-free, Bos taurus; conditions: cattle
[24] = Drug isomerization in DMSO-d6 irradiated at 365 nm assessed as rate of thermal relaxation measured as cis isomer level at PSS at 2 mg/ml measured after 18 hrs storage in dark at room temperature by 1H-NMR spectroscopic analysis
[25] = Drug isomerization in DMSO-d6 irradiated at 365 nm assessed as rate of thermal relaxation measured as cis isomer level at PSS at 2 mg/ml measured after 70 hrs storage in dark at room temperature by 1H-NMR spectroscopic analysis
[26] = Drug isomerization in DMSO-d6 irradiated at 365 nm assessed as cis isomer level at PSS at 2 mg/ml measured after 45 mins under room temperature by 1H and 19F-NMR spectroscopic analysis
[27] = Stability of thermally adapted compound in bovine plasma at 10 uM after 1 hr at 37 degC by LCMS analysis; type: ADME, cell-free, Bos taurus; conditions: cattle
[28] = system: Serine/threonine-protein kinase B-raf (Homo sapiens), P15056 [V600E]; test: Reversible inhibition of human recombinant N-terminal GST/His6-tagged BRAF V600E mutant (Q417 to H766 residues) expressed in Sf9 insect cells using MEK1 as substrate at 1 uM pre-irradiated with 365 nm light for 45 mins followed by thermal activation at 60 degC for 30 mins and subsequent light irradiation at 365 nm for 45 mins by Western blot analysis
[29] = system: Serine/threonine-protein kinase B-raf (Homo sapiens), P15056 [V600E]; test: Inhibition of BRAF V600E mutant in human SK-MEL-28 using peptide as substrate using preheated compound at 60 degC for 30 mins measured under dark condition by STK-Pamchip array-based method; type: cell-based; in short: as §3
[30] = system: A-375; test: Dark toxicity against human A375 cells harboring BRAF V600E mutant assessed as reduction in cell viability at 10 uM incubated for 24 hrs using preheated compound at 60 degC for 60 mins by MTS assay; type: cell-based; conditions: a-375, 24 h, in the assay text read “30 mins” for “60 mins”; in short: as §4
[31] = Stability in bovine plasma irradiated with white light at 10 uM by LCMS analysis; type: ADME, cell-free, Bos taurus; conditions: cattle
[32] = Drug isomerization in bovine plasma assessed as cis-isomer formation at 10 uM irradiated with 365 nm light by LCMS analysis; type: ADME, cell-free, Bos taurus; conditions: cattle
[33] = Drug isomerization in DMSO-d6 irradiated at 365 nm assessed as rate of thermal relaxation measured as cis isomer level at PSS at 2 mg/ml measured after 2.5 hrs storage in dark at room temperature by 1H-NMR spectroscopic analysis
[34] = Drug isomerization in DMSO-d6 irradiated at 365 nm assessed as cis isomer level at PSS at 2 mg/ml measured after 40 mins under room temperature by 1H and 19F-NMR spectroscopic analysis
[35] = Drug isomerization in DMSO-d6 irradiated at 365 nm assessed as cis isomer level at PSS at 2 mg/ml measured after 120 mins under room temperature by 1H and 19F-NMR spectroscopic analysis

Row | SMILES | T1/2 [1] [h] | IC50 [2] [nM] | Drug metabolism [3] [%] | T1/2 [4] [h] | Activity [6] [nm] | Drug metabolism [7] [%] | remaining at 2 mg/ml [8] [%] | Activity [9] [nm] | IC50 [10] [nM] | also measured
1 | COc1n[nH]c2ncc(NC(=O)c3c(F)ccc(/N=N\c4ccc(F)cc4)c3F)cc12 | > 20 | 8100 | 60 | > 24 | – | – | – | – | – | –
2 | COc1ccc(/N=N/c2ccc(F)c(C(=O)Nc3cnc4[nH]nc(OC)c4c3)c2F)cc1 | – | – | – | – | 357 | 96 | > 95 | 341 | 92 | Drug metabolism [5]: 83%; Drug metabolism [11]: 60%; Drug metabolism [12]: 92%
3 | COc1n[nH]c2ncc(NC(=O)c3c(F)ccc(/N=N/c4ccccc4C)c3F)cc12 | – | – | – | – | 335 | 77 | > 95 | 334 | 1700 | Drug metabolism [13]: 60%; Drug metabolism [14]: 77%
4 | COc1ccccc1/N=N/c1ccc(F)c(C(=O)Nc2cnc3[nH]nc(OC)c3c2)c1F | – | – | – | – | 334 | 88 | > 95 | 327 | 300 | Drug metabolism [5]: 88%; Drug metabolism [12]: 88%
5 | COc1n[nH]c2ncc(NC(=O)c3c(F)ccc(/N=N/c4ccc(C)cc4)c3F)cc12 | – | – | – | – | 340 | 84 | > 95 | 338 | 32 | Drug metabolism [15]: 80%; Drug metabolism [16]: 84%
6 | COc1n[nH]c2ncc(NC(=O)c3c(F)ccc(NS(=O)(=O)c4ccccc4)c3F)cc12 | – | – | – | – | – | – | – | – | – | IC50 [17]: 22 nM; inhibition [18]: Active; Activity [19]: Active
7 | COc1n[nH]c2ncc(NC(=O)c3c(F)ccc(/N=N\c4ccccc4)c3F)cc12 | > 10 | 157 | 36 | – | – | – | – | – | – | inhibition [20]: inactive; Drug metabolism [21]: Metabolite_Detected; T1/2 [22]: 5.4 h; Drug metabolism [23]: Metabolite_Detected
8 | COc1ccccc1/N=N\c1ccc(F)c(C(=O)Nc2cnc3[nH]nc(OC)c3c2)c1F | > 24 | 360 | – | > 24 | – | – | – | – | – | Drug metabolism [24]: 79%
9 | COc1n[nH]c2ncc(NC(=O)c3c(F)ccc(/N=N\c4ccc(C)cc4)c3F)cc12 | > 20 | 9 | 73 | > 24 | – | – | – | – | – | –
10 | COc1n[nH]c2ncc(NC(=O)c3c(F)ccc(/N=N\c4ccccc4C)c3F)cc12 | > 70 | 540 | – | > 24 | – | – | – | – | – | Drug metabolism [25]: 62%
11 | CCCS(=O)(=O)Nc1ccc(F)c(C(=O)c2c[nH]c3ncc(-c4ccc(Cl)cc4)cc23)c1F | – | – | – | – | – | – | – | – | – | Activity [19]: Active
12 | COc1n[nH]c2ncc(NC(=O)c3c(F)ccc(/N=N/c4ccccc4)c3F)cc12 | – | – | – | – | 332 | 37 | > 95 | 328 | 1680 | Drug metabolism [26]: 46%; Stability [27]: Unstable; inhibition [28]: Active; inhibition [29]: Active; Activity [30]: Non-Toxic; Drug metabolism [21]: Metabolite_Detected; Stability [31]: Unstable; Stability [32]: Unstable; Drug metabolism [12]: 55%
13 | COc1n[nH]c2ncc(NC(=O)c3c(F)ccc(/N=N\c4ccccc4F)c3F)cc12 | > 20 | 660 | 51 | 5 | – | – | – | – | – | Drug metabolism [33]: 50%
14 | COc1n[nH]c2ncc(NC(=O)c3c(F)ccc(/N=N/c4ccccc4F)c3F)cc12 | – | – | – | – | 336 | 71 | > 95 | 331 | 320 | Drug metabolism [15]: 71%; Drug metabolism [34]: 68%
15 | COc1ccc(/N=N\c2ccc(F)c(C(=O)Nc3cnc4[nH]nc(OC)c4c3)c2F)cc1 | > 10 | 470 | 79 | > 24 | – | – | – | – | – | –
16 | COc1ccc(/N=N/c2cccc(C(=O)Nc3cnc4[nH]nc(OC)c4c3)c2)cc1 | – | – | – | – | 352 | 73 | > 95 | 345 | 100 | Drug metabolism [5]: 92%; Drug metabolism [12]: 94%
17 | COc1ccc(/N=N\c2cccc(C(=O)Nc3cnc4[nH]nc(OC)c4c3)c2)cc1 | > 10 | 450 | 34 | – | – | – | – | – | – | T1/2 [22]: > 10 h
18 | COc1n[nH]c2ncc(NC(=O)c3c(F)ccc(/N=N/c4ccc(F)cc4)c3F)cc12 | – | – | – | – | 335 | 62 | > 95 | 338 | 2600 | Drug metabolism [35]: 62%; Drug metabolism [12]: 58%
